Results: ChEMBL document CHEMBL1153955, “Indolylarylsulfones bearing natural and unnatural amino acids. Discovery of potent inhibitors of HIV-1 non-nucleoside wild type and resistant mutant strains reverse transcriptase and coxsackie B4 virus” (J Med Chem, 2009)

Columns and labels:
[1] = test system: Human immunodeficiency virus 1; experiment: Antiviral activity against HIV1 with reverse transcriptase Y188L mutation in human CEM cells assessed as protection against virus-induced cytopathicity; assay type: functional, organism-based; conditions: Human immunodeficiency virus 1, CCRF-CEM
Outline: (§1)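 CEM cells (~3 × 10⁵ cells/mL) were infected with ~100 CCID₅₀ virus per mL and seeded with serial compound dilutions. After 4 days at 37 °C, syncytium (giant cell) formation was scored microscopically. EC₅₀ is the concentration giving 50% protection against virus cytopathicity.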

Human alphaherpesvirus 1 [2] = experiment: Antiviral activity against HSV1 KOS in human HEL cells assessed as protection against virus-induced cytopathicity; assay type: functional, organism-based; conditions: Human alphaherpesvirus 1, KOS
[3] = target: Human immunodeficiency virus type 1 reverse transcriptase (Human immunodeficiency virus 1, UniProt Q72547); experiment: Inhibition of HIV1 reverse transcriptase p66/p51; conditions: read-out: IC50
Influenza B virus [4] = experiment: Antiviral activity against influenza B virus in MDCK cells assessed as reduction of virus-induced cytopathicity by visual cytopathic effect scoring method; assay type: functional, organism-based
[5] = target: Human immunodeficiency virus type 1 reverse transcriptase (Human immunodeficiency virus 1, UniProt Q72547, L100I); experiment: Inhibition of HIV1 reverse transcriptase p66/p51 L100I mutant; conditions: read-out: IC50
Outline: (§2)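 Substrate was 0.5 µg poly(rA)/oligo(dT) 10:1 (0.3 µM 3′-OH ends) with 10 µM [³H]dTTP, at 37 °C. Acid-precipitable radioactivity was counted on GF/C filters after TCA washes.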

[6] = Cytotoxicity against MDCK cells assessed as drug level causing microscopically detectable alteration of normal cell morphology; assay type: cell-based, Canis lupus familiaris; conditions: dog
[7] = Antiproliferative activity against human Molt4/C8 cells after 3 days; assay type: cell-based; conditions: MOLT-4, 72 h
Outline: (§3)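 Cells seeded at 5 × 10⁴ to 7.5 × 10⁴ cells/200 µL with or without serial compound dilutions; incubated at 37 °C for 2 days (L1210) or 3 days (Molt4/C8, CEM). Cell numbers counted with a Coulter counter. CC₅₀ = concentration reducing proliferation by 50% versus untreated controls, read from plots of cell number (% of control) against concentration. Means of at least two independent experiments.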

[8] = Cytotoxicity against human HeLa cells assessed as drug level causing microscopically detectable alteration of normal cell morphology after 3 days; assay type: cell-based
Outline: (§4)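 Serial compound dilutions added to confluent HeLa or Vero monolayers. MCC = minimum concentration causing microscopically detectable alteration of cell morphology after 3 days of incubation.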

CCRF-CEM = experiment: Antiproliferative activity against human CEM cells after 3 days; assay type: cell-based; conditions: 72 h; outline: as §3
L1210 = experiment: Antiproliferative activity against mouse L1210 cells after 2 days; assay type: cell-based; conditions: L1210, 48 h; outline: as §3
Influenza A virus [9] = experiment: Antiviral activity against influenza H1N1 virus in MDCK cells assessed as reduction of virus-induced cytopathicity by MTS method; assay type: functional, organism-based; conditions: Influenza A virus, H1N1, MDCK
Influenza A virus H3N2 [10] = experiment: Antiviral activity against influenza H3N2 virus in MDCK cells assessed as reduction of virus-induced cytopathicity by visual cytopathic effect scoring method; assay type: functional, organism-based
[11] = test system: Human immunodeficiency virus 2; experiment: Antiviral activity against HIV2 ROD in human CEM cells assessed as protection against virus-induced cytopathicity after 4 days; assay type: functional, organism-based; conditions: Human immunodeficiency virus 2, ROD, CCRF-CEM, 96 h
Outline: (§5)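 CEM cells (~3 × 10⁵ cells/mL) infected with ~100 CCID₅₀ per mL of HIV-1 (IIIB) or HIV-2 (ROD), then seeded into wells containing compound dilutions. After 4 days at 37 °C, syncytium (giant cell) formation was examined microscopically. EC₅₀ = concentration protecting CEM cells from HIV cytopathicity by 50%.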

Felid alphaherpesvirus 1 = experiment: Antiviral activity against Feline herpesvirus in feline […] cells assessed as inhibition of virus-induced cytopathicity; assay type: functional, organism-based
[12] = target: Human immunodeficiency virus type 1 reverse transcriptase (Human immunodeficiency virus 1, UniProt Q72547, K103N); experiment: Inhibition of HIV1 reverse transcriptase p66/p51 K103N mutant; conditions: read-out: IC50; outline: as §2
[13] = test system: Mammalian orthoreovirus 1; experiment: Antiviral activity against Reovirus 1 in african green monkey Vero cells assessed as protection against virus-induced cytopathicity; assay type: functional, organism-based; conditions: Mammalian orthoreovirus 1, Vero
Outline: (§6)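 Confluent cell monolayers inoculated with 100 CCID₅₀ virus. After 1-2 h adsorption, residual virus removed and cultures incubated with varying compound concentrations. Cytopathicity scored once it reached completion in untreated infected controls. EC₅₀ = dose reducing virus-induced cytopathogenicity by 50%.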

Influenza A virus H3N2 [14] = experiment: Antiviral activity against influenza H3N2 virus in MDCK cells assessed as reduction of virus-induced cytopathicity by MTS method; assay type: functional, organism-based
Vaccinia virus = experiment: Antiviral activity against Vaccinia virus Lederle in human HEL cells assessed as protection against virus-induced cytopathicity; assay type: functional, organism-based; conditions: Orthopoxvirus vaccinia
Influenza B virus [15] = experiment: Antiviral activity against influenza B virus in MDCK cells assessed as reduction of virus-induced cytopathicity by MTS method; assay type: functional, organism-based
Human respirovirus 3 = experiment: Antiviral activity against Parainfluenza virus type 3 in african green monkey Vero cells assessed as protection against virus-induced cytopathicity; assay type: functional, organism-based; conditions: Human respirovirus 3, Vero; outline: as §6
[16] = test system: Vesicular stomatitis virus; experiment: Antiviral activity against VSV in human HEL cells assessed as protection against virus-induced cytopathicity; assay type: functional, organism-based
[17] = test system: Respiratory syncytial virus; experiment: Antiviral activity against RSV Long in human HeLa cells assessed as protection against virus-induced cytopathicity; assay type: functional, organism-based; outline: as §6
Human alphaherpesvirus 2 = experiment: Antiviral activity against HSV2 G in human HEL cells assessed as protection against virus-induced cytopathicity; assay type: functional, organism-based; conditions: Human alphaherpesvirus 2, strain G; outline: as §6
Coxsackievirus B4 [18] = experiment: Antiviral activity against Coxsackievirus B4 in human HeLa cells assessed as protection against virus-induced cytopathicity; assay type: functional, organism-based; conditions: Enterovirus B; outline: as §6
[19] = test system: Human immunodeficiency virus 1; experiment: Antiviral activity against HIV1 with reverse transcriptase Y181I mutation in human CEM cells assessed as protection against virus-induced cytopathicity; assay type: functional, organism-based; conditions: Human immunodeficiency virus 1, CCRF-CEM; outline: as §1
Punta Toro virus = experiment: Antiviral activity against Punta Toro virus in african green monkey Vero cells assessed as protection against virus-induced cytopathicity; assay type: functional, organism-based; outline: as §6
Feline coronavirus = experiment: Antiviral activity against Feline coronavirus in feline […] cells assessed as inhibition of virus-induced cytopathicity; assay type: functional, organism-based; conditions: Alphacoronavirus 1
[20] = test system: Human immunodeficiency virus 1; experiment: Antiviral activity against HIV1 with reverse transcriptase L100I mutation in human CEM cells assessed as protection against virus-induced cytopathicity; assay type: functional, organism-based; conditions: Human immunodeficiency virus 1, CCRF-CEM; outline: as §1
Influenza A virus [21] = experiment: Antiviral activity against influenza H1N1 virus in MDCK cells assessed as reduction of virus-induced cytopathicity by visual cytopathic effect scoring method; assay type: functional, organism-based
[22] = Cytotoxicity against african green monkey Vero cells assessed as drug level causing microscopically detectable alteration of normal cell morphology after 3 days; assay type: cell-based; conditions: chlorocebus sabaeus; outline: as §4
[23] = Cytotoxicity against human HEL cells assessed as drug level causing microscopically detectable alteration of normal cell morphology after 3 days; assay type: cell-based
Sindbis virus = experiment: Antiviral activity against Sindbis virus in african green monkey Vero cells assessed as protection against virus-induced cytopathicity; assay type: functional, organism-based; outline: as §6
[24] = target: Human immunodeficiency virus type 1 reverse transcriptase (Human immunodeficiency virus 1, UniProt Q72547, Y181I); experiment: Inhibition of HIV1 reverse transcriptase p66/p51 Y181I mutant; conditions: read-out: IC50; outline: as §2
[25] = test system: Human immunodeficiency virus 1; experiment: Antiviral activity against HIV1 with reverse transcriptase K103N mutation in human CEM cells assessed as protection against virus-induced cytopathicity; assay type: functional, organism-based; conditions: Human immunodeficiency virus 1, CCRF-CEM; outline: as §1
[26] = test system: Human immunodeficiency virus 1; experiment: Antiviral activity against HIV1 with reverse transcriptase Y181C mutation in human CEM cells assessed as protection against virus-induced cytopathicity; assay type: functional, organism-based; conditions: Human immunodeficiency virus 1, CCRF-CEM; outline: as §1
[27] = test system: Human immunodeficiency virus 1; experiment: Antiviral activity against HIV1 3B in human CEM cells assessed as protection against virus-induced cytopathicity after 4 days; assay type: functional, organism-based; conditions: Human immunodeficiency virus 1, 3B, CCRF-CEM, 96 h; outline: as §5
Human alphaherpesvirus 1 [28] = experiment: Antiviral activity against thymidine kinase deficient and acyclovir resistant HSV1 KOS in human HEL cells assessed as protection against virus-induced cytopathicity; assay type: functional, organism-based; conditions: Human alphaherpesvirus 1, KOS
[29] = Cytotoxicity against feline CRFK cells by MTS assay; assay type: cell-based, Felis catus; conditions: cat
Coxsackievirus B4 [30] = experiment: Antiviral activity against Coxsackievirus B4 in african green monkey Vero cells assessed as protection against virus-induced cytopathicity; assay type: functional, organism-based; conditions: Enterovirus B; outline: as §6
[31] = Cytotoxicity against MDCK cells by MTS assay; assay type: cell-based, Canis lupus familiaris; conditions: dog
[32] = test system: Vesicular stomatitis virus; experiment: Antiviral activity against VSV in human HeLa cells assessed as protection against virus-induced cytopathicity; assay type: functional, organism-based

Cc1cc(C)cc(S(=O)(=O)c2c(C(=O)NC(C)CS(N)(=O)=O)[nH]c3ccc(Cl)cc23)c1 (configuration not stated)
IC50 [1]: > 1 µM | EC50 (Human alphaherpesvirus 1 [2]): > 4 µM | IC50 [3]: 0.0004 µM | EC50 (Influenza B virus [4]): > 4 µM | IC50 [5]: 0.004 µM | MCC [6]: 20 µM | IC50 [7]: 8.8 µM | MCC at 72 h [8]: 100 µM | IC50 (CCRF-CEM): 13 µM | IC50 (L1210): 15 µM | EC50 (Influenza A virus [9]): > 4 µM | EC50 (Influenza A virus H3N2 [10]): > 4 µM | EC50 [11]: > 10 µM | EC50 (Felid alphaherpesvirus 1): > 4 µM | IC50 [12]: 0.233 µM | EC50 [13]: 20 µM | EC50 (Influenza A virus H3N2 [14]): > 4 µM | EC50 (Vaccinia virus): > 4 µM | EC50 (Influenza B virus [15]): > 4 µM | EC50 (Human respirovirus 3): > 20 µM | EC50 [16]: > 4 µM | EC50 [17]: > 20 µM | EC50 (Human alphaherpesvirus 2): > 4 µM | EC50 (Coxsackievirus B4 [18]): 3 µM | IC50 [19]: > 1 µM | EC50 (Punta Toro virus): > 20 µM | EC50 (Feline coronavirus): > 4 µM | IC50 [20]: 0.002 µM | EC50 (Influenza A virus [21]): > 4 µM | MCC at 72 h [22]: ≥ 20 µM | MCC at 72 h [23]: 20 µM | EC50 (Sindbis virus): > 20 µM | IC50 [24]: 1.94 µM | IC50 [25]: 0.036 µM | IC50 [26]: 0.39 µM | EC50 [27]: 0.0023 µM | EC50 (Human alphaherpesvirus 1 [28]): > 4 µM | CC50 [29]: 11.1 µM | EC50 (Coxsackievirus B4 [30]): 12 µM | CC50 [31]: 12.2 µM | EC50 [32]: > 20 µM

Cc1cc(C)cc(S(=O)(=O)c2c(C(=O)NCCS(N)(=O)=O)[nH]c3ccc(Cl)cc23)c1
IC50 [1]: > 1 µM | EC50 (Human alphaherpesvirus 1 [2]): > 4 µM | IC50 [3]: 0.0004 µM | EC50 (Influenza B virus [4]): > 4 µM | IC50 [5]: 0.025 µM | MCC [6]: 20 µM | IC50 [7]: 12 µM | MCC at 72 h [8]: 20 µM | IC50 (CCRF-CEM): 14 µM | IC50 (L1210): 20 µM | EC50 (Influenza A virus [9]): > 4 µM | EC50 (Influenza A virus H3N2 [10]): > 4 µM | EC50 [11]: > 10 µM | EC50 (Felid alphaherpesvirus 1): > 4 µM | IC50 [12]: 0.584 µM | EC50 [13]: 20 µM | EC50 (Influenza A virus H3N2 [14]): > 4 µM | EC50 (Vaccinia virus): > 4 µM | EC50 (Influenza B virus [15]): > 4 µM | EC50 (Human respirovirus 3): > 20 µM | EC50 [16]: > 4 µM | EC50 [17]: > 4 µM | EC50 (Human alphaherpesvirus 2): > 4 µM | EC50 (Coxsackievirus B4 [18]): > 4 µM | IC50 [19]: > 1 µM | EC50 (Punta Toro virus): 20 µM | EC50 (Feline coronavirus): > 4 µM | IC50 [20]: 0.0012 µM | EC50 (Influenza A virus [21]): > 4 µM | MCC at 72 h [22]: 100 µM | MCC at 72 h [23]: 20 µM | EC50 (Sindbis virus): 20 µM | IC50 [24]: > 40 µM | IC50 [25]: 0.04 µM | IC50 [26]: 0.23 µM | EC50 [27]: 0.0014 µM | EC50 (Human alphaherpesvirus 1 [28]): > 4 µM | CC50 [29]: 8.5 µM | EC50 (Coxsackievirus B4 [30]): 9 µM | CC50 [31]: 7.9 µM | EC50 [32]: > 4 µM
